According to ChEMBL document CHEMBL1149158, “Combination of paclitaxel and nitric oxide as a novel treatment for the reduction of restenosis” (J Med Chem, 2004):

What was measured:
Oryctolagus cuniculus [1] = species on record: Oryctolagus cuniculus; assay: Compound was evaluated to determine the stenosis in Rabbit Iliac Arteries; format: functional
Oryctolagus cuniculus [2] = species on record: Oryctolagus cuniculus; assay: Compound was evaluated to determine the stenosis in Rabbit Iliac Arteries value expressed as difference from bare stents; format: functional
Oryctolagus cuniculus [3] = species on record: Oryctolagus cuniculus; assay: Compound was evaluated to determine the stenosis in Rabbit Iliac Arteries value expressed as difference from polymer coated stents; format: functional
Oryctolagus cuniculus [4] = species on record: Oryctolagus cuniculus; assay: Compound was evaluated to determine the stenosis in Rabbit Iliac Arteries value expressed as net effect of NO over paclitaxel coated stents; format: functional
Oryctolagus cuniculus [5] = assay: In vivo nitric oxide(NO) release was determined by the coated stent compound in rabbit iliac at 0 h; value expressed as mercury displaceable nitric oxide; format: functional
Oryctolagus cuniculus [6] = assay: In vivo nitric oxide(NO) release was determined by the coated stent compound in rabbit iliac at 6 hrs; value expressed as mercury displaceable nitric oxide; format: functional
Summary of the method: (§1)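 Coated stent deployed in rabbit iliac artery, position confirmed by angiography; 6 h later animal euthanized with 120 mg/kg iv sodium pentobarbital, stent recovered from the artery and nitrosothiol/NO content measured by chemiluminescence; retained content expressed relative to original load.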

Oryctolagus cuniculus [7] = assay: In vivo nitric oxide(NO) release was determined by the coated stent compound in rabbit iliac at 6 hrs; value expressed as percent remaining nitric oxide; format: functional; summary of the method: as §1
[8] = tested on: Coronary artery smooth muscle cell line; assay: (§2) In vitro antiproliferative effect on cultured human coronary artery smooth muscle cells (hCASMC); format: functional, cell-based
Summary of the method: (§3)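 Human coronary artery smooth muscle cells seeded at 3×10^4 per well in SmGM2 growth medium; compound added from 1000× ethanol stock 3-4 h after seeding, ethanol vehicle controls, n = 4 per point. After 68-72 h cells trypsinized and viable (Trypan Blue negative) cells counted by hemacytometer; mean ± SD.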

[9] = Stent coated compound was evaluated for mercury displaceable NO before sterilization (Electron-Beam Radiation); format: functional
[10] = Stent coated compound was evaluated for mercury displaceable NO after sterilization (Electron-Beam Radiation); format: functional
Oryctolagus cuniculus [11] = species on record: Oryctolagus cuniculus; assay: In vitro antiplatelet aggregatory effect in rabbit platelet rich plasma (PRP); format: functional
Summary of the method: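 Rabbit blood collected 10:1 into 3.8% trisodium citrate pH 6.5, spun 180g 15 min at 21 °C to give PRP. PRP preincubated 2 min at 37 °C with compound (500× ethanol stock), then aggregation induced with ADP (5–10 μM) and followed in an aggregometer; percent inhibition calculated relative to maximum aggregation amplitude.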

Homo sapiens = species on record: Homo sapiens; assay: as §2; format: functional; summary of the method: as §3

SMILES	Activity (Oryctolagus cuniculus [5])	Activity (Oryctolagus cuniculus [6])	Activity (Oryctolagus cuniculus [7])	IC50 [8]	Activity [9]	Activity [10]	other results
CC(=O)O[C@H]1C(=O)[C@@]2(C)C([C@H](OC(=O)c3ccccc3)[C@]3(O)C[C@H](OC(=O)[C@H](O)[C@@H](NC(=O)c4ccccc4)c4ccccc4)C(C)=C1C3(C)C)[C@]1(OC(C)=O)CO[C@@H]1C[C@@H]2OC(=O)CC(C)(C)SN=O.CN(C)C(=O)CC1(SN=O)C2CC3CC(C2)CC1C3 (some centres not stated) [listing 1 of 2 here]	627 nmol/stent	209 nM stent-1	31%				Stenosis (Oryctolagus cuniculus [1]): 15%; Activity (Oryctolagus cuniculus [2]): -18%; Activity (Oryctolagus cuniculus [3]): -41%; Activity (Oryctolagus cuniculus [4]): -34%
CC(=O)O[C@H]1C(=O)[C@@]2(C)[C@H]([C@H](OC(=O)c3ccccc3)[C@]3(O)C[C@H](OC(=O)[C@H](O)[C@@H](NC(=O)c4ccccc4)c4ccccc4)C(C)=C1C3(C)C)[C@]1(OC(C)=O)CO[C@@H]1C[C@@H]2O [PACLITAXEL]				~1 nM			Stenosis (Oryctolagus cuniculus [1]): 22.6%; Activity (Oryctolagus cuniculus [2]): 23%; Activity (Oryctolagus cuniculus [3]): -11%
CC(=O)O[C@H]1C(=O)[C@@]2(C)C([C@H](OC(=O)c3ccccc3)[C@]3(O)C[C@H](OC(=O)[C@H](O)[C@@H](NC(=O)c4ccccc4)c4ccccc4)C(C)=C1C3(C)C)[C@]1(OC(C)=O)CO[C@@H]1C[C@@H]2OC(=O)CC(C)(C)SN=O (some centres not stated) [listing 1 of 2 here]					349 nM stent-1	316 nM stent-1	
CN(C)C(=O)CC1(SN=O)C2CC3CC(C2)CC1C3 (configuration not stated)	417 nmol/stent	18 nM stent-1	5%	15000 nM	436 nM stent-1	440 nM stent-1	
CC(=O)O[C@H]1C(=O)[C@@]2(C)C([C@H](OC(=O)c3ccccc3)[C@]3(O)C[C@H](OC(=O)[C@H](O)[C@@H](NC(=O)c4ccccc4)c4ccccc4)C(C)=C1C3(C)C)[C@]1(OC(C)=O)CO[C@@H]1C[C@@H]2OC(=O)CC(C)(C)S (some centres not stated)				20 nM			
CC(=O)O[C@H]1C(=O)[C@@]2(C)C([C@H](OC(=O)c3ccccc3)[C@]3(O)C[C@H](OC(=O)[C@H](O)[C@@H](NC(=O)c4ccccc4)c4ccccc4)C(C)=C1C3(C)C)[C@]1(OC(C)=O)CO[C@@H]1C[C@@H]2OC(=O)CC(C)(C)SN=O (some centres not stated) [listing 2 of 2 here]	369 nmol/stent	214 nM stent-1	65%				IC50 (Oryctolagus cuniculus [11]): 10000 nM; IC50 (Homo sapiens): ~20 nM
CC(=O)O[C@H]1C(=O)[C@@]2(C)C([C@H](OC(=O)c3ccccc3)[C@]3(O)C[C@H](OC(=O)[C@H](O)[C@@H](NC(=O)c4ccccc4)c4ccccc4)C(C)=C1C3(C)C)[C@]1(OC(C)=O)CO[C@@H]1C[C@@H]2OC(=O)CC(C)(C)SN=O.CN(C)C(=O)CC1(SN=O)C2CC3CC(C2)CC1C3 (some centres not stated) [listing 2 of 2 here]					733 nM stent-1	746 nM stent-1	
